This note sets out measurements from paper PMC3909687 (Biochimica et biophysica acta, 2012).

SMILES strings stand for the structures.

The experiment deals with T1, CC1736 (Caulobacter vibrioides, UniProt Q9A7I7).
T1 sequence (Q9A7I7 1-148): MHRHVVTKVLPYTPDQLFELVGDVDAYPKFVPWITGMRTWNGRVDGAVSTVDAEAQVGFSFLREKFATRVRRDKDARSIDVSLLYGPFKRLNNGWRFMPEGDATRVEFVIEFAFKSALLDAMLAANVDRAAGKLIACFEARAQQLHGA
Description: spin-column desalting separation, lipid extraction, HPLC-UV. The format is binding. Summed up:
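Protein (2-3 nmol; cytochrome c 8-10 nmol as control) incubated with ligand (0.005–0.27 mM) in 20 mM MES pH 6.4, 100 mM NaCl, 5.0 mM CaCl2, 0.1 mM dodecyl maltoside, 1.0 mM TCEP, 2% ethanol, 45 min, 30 °C. Desalting spin column; protein by Lowry; eluate lipids by reversed-phase HPLC-UV.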
The Kd is the concentration at which binding is half-saturated. Take `COC1=CC(=O)C(C)=C(C/C=C(\C)CC/C=C(\C)CCC=C(C)C)C1=O` [DMQ3]: the Kd turned out to be 140 ± 77 µM.

As to `COC1=C(OC)C(=O)C(C/C=C(\C)CCC=C(C)C)=C(C)C1=O` [Q2], the equilibrium dissociation constant (Kd) stood at 18 ± 2 µM.

With `COC1=C(OC)C(=O)C(C/C=C(\C)CC/C=C(\C)CCC=C(C)C)=C(C)C1=O` [Q3], the Kd turned out to be 35 ± 16 µM.
